Measurements as given in ChEMBL document CHEMBL5316305, “An Empirical Quantitative Structure-Activity Relationship Equation Assists the Discovery of High-Affinity Phosphodiesterase 4D Inhibitors as Leads to PET Radioligands” (J Med Chem, 2023).

Assays:
[1] = biological target: T1, 3',5'-cyclic-AMP phosphodiesterase 4B (Homo sapiens, UniProt Q07343, S133D); assay: Inhibition of PDE4B1 S133D mutant (unknown origin) preincubated for 5 to 10 mins followed by substrate addition and measured for 10 mins by coupled enzyme based fluorescence analysis
Method in brief: (§1)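 Mutationally activated dimeric enzymes: PDE4D7-S129D (PDE4D*) and PDE4B1-S133D (PDE4B*). A real-time coupled enzyme assay measured inhibition instead of a fluorescein-labeled cAMP substrate, because the label prevents UCR2 closure. PDE4B* was used to assess subtype selectivity. The method otherwise followed earlier work.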

[2] = Selectivity index, ratio of IC50 for PDE4B1 S133D mutant (unknown origin) to IC50 for PDE4D7 S129D mutant (unknown origin)
Method in brief: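 B/D ratio is the IC50 against PDE4B1-S133D (PDE4B*) divided by the IC50 against PDE4D7-S129D (PDE4D*). Both IC50s come from the real-time coupled enzyme assay on the mutationally activated dimeric enzymes.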

[3] = Inhibition of PDE4D7 S129D mutant (unknown origin) preincubated for 5 to 10 mins followed by substrate addition and measured for 10 mins by coupled enzyme based fluorescence analysis; design: species or system Homo sapiens; method in brief: as §1
[4] = biological target: T1, 3',5'-cyclic-AMP phosphodiesterase 4B; assay: Inhibition of human PDE4B1 S133D mutant by coupled enzyme based fluorescence analysis; method in brief: as §1
Homo sapiens = species: Homo sapiens; assay: Selectivity index, ratio of IC50 for human PDE4B1 S133D mutant to IC50 for human PDE4D7 S129D mutant
[5] = Inhibition of human PDE4D7 S129D mutant by coupled enzyme based fluorescence analysis

T1 sequence (Q07343 whole entry S133D): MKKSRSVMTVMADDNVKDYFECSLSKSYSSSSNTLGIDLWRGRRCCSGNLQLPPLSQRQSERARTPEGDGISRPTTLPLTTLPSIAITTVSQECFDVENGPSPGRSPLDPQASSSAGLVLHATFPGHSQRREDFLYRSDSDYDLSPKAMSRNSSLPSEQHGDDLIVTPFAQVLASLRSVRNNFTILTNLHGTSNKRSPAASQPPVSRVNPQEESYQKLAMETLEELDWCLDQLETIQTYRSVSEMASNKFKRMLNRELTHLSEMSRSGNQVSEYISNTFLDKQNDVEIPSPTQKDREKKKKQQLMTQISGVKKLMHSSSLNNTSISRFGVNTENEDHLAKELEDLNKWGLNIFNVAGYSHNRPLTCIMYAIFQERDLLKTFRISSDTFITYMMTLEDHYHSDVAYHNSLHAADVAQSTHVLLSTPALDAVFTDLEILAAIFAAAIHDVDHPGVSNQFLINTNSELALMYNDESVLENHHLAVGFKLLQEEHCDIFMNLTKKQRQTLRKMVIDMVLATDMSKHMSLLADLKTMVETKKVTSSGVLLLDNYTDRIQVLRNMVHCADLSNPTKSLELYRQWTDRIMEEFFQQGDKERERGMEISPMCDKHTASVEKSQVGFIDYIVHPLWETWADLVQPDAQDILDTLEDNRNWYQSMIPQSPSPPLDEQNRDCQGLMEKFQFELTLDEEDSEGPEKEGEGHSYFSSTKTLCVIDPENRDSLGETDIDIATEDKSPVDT

| Structure (SMILES) | IC50 [1] [nM] | Ratio IC50 [2] | IC50 [3] [nM] | IC50 [4] [nM] | Ratio IC50 (Homo sapiens) | IC50 [5] [nM] | logIC50 [3] |
| --- | --- | --- | --- | --- | --- | --- | --- |
| Fc1cccc(-c2nc(Oc3cn[nH]c3)ccc2OC(F)F)c1 | 3110 | 45 | 70 | – | – | – | – |
| FC(F)Oc1cccc(-c2nc(Cc3cn[nH]c3)ccc2OCc2ccccc2)c1 | > 10000 | – | 164 | – | – | – | – |
| COc1ccc(Cc2ccc(CCCO)cc2)nc1-c1cccc(OC(F)F)c1 | > 10000 | – | 16 | – | – | – | – |
| COc1cccc(-c2nc(COc3cn[nH]c3)ccc2OC(F)F)c1 | > 10000 | – | 372 | – | – | – | – |
| COc1ccc(Cc2cn[nH]c2)nc1-c1cccc(OC(F)(F)F)c1 | 7440 | 162 | 46 | – | – | – | – |
| COc1ccc(Cn2cccn2)nc1-c1cccc(Cl)c1 | 9170 | 8 | 1150 | – | – | – | – |
| Fc1cccc(-c2nc(Nc3cn[nH]c3)ccc2OC(F)F)c1 | 1750 | 13 | 136 | – | – | – | – |
| COc1cccc(-c2nc(Cn3ncnn3)ccc2OC(F)F)c1 | > 10000 | – | 17 | – | – | – | – |
| FC(F)Oc1cccc(-c2nc(Cn3ccnc3)ccc2OCc2ccccc2)c1 | > 10000 | – | 174 | – | – | – | – |
| COc1ccc(Cc2ccncc2)nc1-c1cccc([N+](=O)[O-])c1 | – | – | – | 1120 | – | – | – |
| COc1ccc(Nc2cn[nH]c2)nc1-c1cccc(Cl)c1 | 3160 | 7 | 468 | – | – | – | – |
| COc1cccc(-c2nc(Cc3ccc(CCO)cc3)ccc2OC(F)F)c1 | 4000 | 581 | 6.9 | – | – | – | – |
| COc1cccc(-c2nc(Cn3cnc(C(F)(F)F)n3)ccc2OC(F)F)c1 | > 10000 | – | 743 | – | – | – | – |
| COc1ccc(Nc2cn[nH]c2)nc1-c1cccc(OC(F)F)c1 | 2500 | 13 | 188 | – | – | – | – |
| COc1cccc(-c2nc(Oc3cn[nH]c3)ccc2OC(F)F)c1 | > 10000 | – | 281 | – | – | – | – |
| COc1ccc(Cn2cncn2)nc1-c1cccc(OC(F)F)c1 | > 10000 | – | 15 | – | – | – | – |
| Fc1ccc(Cc2cn[nH]c2)nc1-c1cccc(Cl)c1 | > 10000 | – | 744 | – | – | – | – |
| COc1ccc(Nc2cn[nH]c2)nc1-c1cccc(C(F)(F)F)c1 | > 10000 | – | 4310 | – | – | – | – |
| COc1ccc(Cn2cnc(C(F)(F)F)n2)nc1-c1cccc(OC(F)F)c1 | > 10000 | – | 785 | – | – | – | – |
| COc1ccc(Cn2cccn2)nc1-c1cccc(F)c1 | > 10000 | – | 5530 | – | – | – | – |

| Structure (SMILES) | IC50 [1] [nM] | Ratio IC50 [2] | IC50 [3] [nM] | IC50 [4] [nM] | Ratio IC50 (Homo sapiens) | IC50 [5] [nM] | logIC50 [3] |
| --- | --- | --- | --- | --- | --- | --- | --- |
| COc1ccc(Cc2cn[nH]c2)nc1-c1cccc(C(F)(F)F)c1 | 7850 | 42 | 186 | – | – | – | – |
| COc1ccc(Oc2cn[nH]c2)nc1-c1cccc(C(F)(F)F)c1 | 3240 | 0.92 | 3540 | – | – | – | – |
| COc1cccc(-c2nc(Cc3ccc(CCCO)cc3)ccc2OC(F)F)c1 | > 10000 | – | 24 | – | – | – | – |
| COc1ccc(Nc2cn[nH]c2)nc1-c1cccc(F)c1 | 2530 | 5 | 529 | – | – | – | – |
| COc1ccc(Oc2cn[nH]c2)nc1-c1cccc(OC(F)F)c1 | > 10000 | – | 1550 | – | – | – | – |
| COc1cccc(-c2nc(CNc3cn[nH]c3)ccc2OC(F)F)c1 | 2270 | 4 | 530 | – | – | – | – |
| COc1ccc(Cc2ccncc2)nc1-c1cccc(Cl)c1 | – | – | – | 720 | – | – | – |
| COc1ccc(Cc2cnn(C)c2)nc1-c1cccc(Cl)c1 | – | – | – | 858 | 1670 | 0.5 | – |
| COc1cccc(-c2nc(Cn3cncn3)ccc2OC(F)F)c1 | > 10000 | – | 42 | – | – | – | – |
| COc1cccc(-c2nc(Cc3cn[nH]c3)ccc2OC)c1 | 2130 | 165 | 13 | – | – | – | 1.11 log(nM) |
| COc1ccc(Cn2ncnn2)nc1-c1cccc(OC(F)F)c1 | > 10000 | – | 21 | – | – | – | – |
| COc1ccc(Oc2cn[nH]c2)nc1-c1cccc(Cl)c1 | 4160 | 14 | 306 | – | – | – | – |
| COc1ccc(Cc2cn[nH]c2)nc1-c1cccc([N+](=O)[O-])c1 | – | – | – | 280 | – | – | – |
| COc1cccc(-c2nc(C(=O)c3cn[nH]c3)ccc2OC(F)F)c1 | 1930 | 2 | 873 | – | – | – | – |
| COc1ccc(Oc2cn[nH]c2)nc1-c1cccc(F)c1 | 4540 | 5 | 836 | – | – | – | – |
| FC(F)Oc1cccc(-c2nc(Cc3ccncc3)ccc2OCc2ccccc2)c1 | > 7760 | – | 610 | – | – | – | – |
| COc1cccc(-c2nc(Nc3cn[nH]c3)ccc2OC(F)F)c1 | > 10000 | – | 658 | – | – | – | – |
| COc1ccc(Cn2cccn2)nc1-c1cccc(C(F)(F)F)c1 | > 10000 | – | > 10000 | – | – | – | – |
| COc1ccc(Cc2ccc(CCO)cc2)nc1-c1cccc(OC(F)F)c1 | > 10000 | – | 4 | – | – | – | – |

Next, values leading:

| IC50 [1] [nM] | Ratio IC50 [2] | IC50 [3] [nM] | IC50 [4] [nM] | Ratio IC50 (Homo sapiens) | IC50 [5] [nM] | logIC50 [3] | Structure (SMILES) |
| --- | --- | --- | --- | --- | --- | --- | --- |
| 91 | 254 | 0.36 | – | – | – | – | O=[N+]([O-])c1cccc(-c2nc(Cc3cn[nH]c3)ccc2OC(F)F)c1 |
| 593 | 559 | 1.06 | – | – | – | – | COc1ccc(Cn2ccnc2)nc1-c1cccc(OC(F)F)c1 |
| 274 | 0.61 | 446 | – | – | – | – | FC(F)Oc1ccc(Cc2cn[nH]c2)nc1-c1cccc(OCc2ccccc2)c1 |
| 853 | 244 | 3.5 | – | – | – | – | COc1cccc(-c2nc(Cc3cnn(C)c3)ccc2OC(F)F)c1 |
| 1260 | 81 | 16 | – | – | – | – | COc1ccc(Cn2cnnn2)nc1-c1cccc(OC(F)F)c1 |
| 646 | 28 | 23 | – | – | – | – | COc1cccc(-c2nc(Cn3cnnn3)ccc2OC(F)F)c1 |
| 621 | 159 | 3.9 | – | – | – | – | COc1cccc(-c2nc(Cc3ccncc3)ccc2OC(F)F)c1 |
| 1070 | 141 | 7.6 | – | – | – | – | Fc1cccc(-c2nc(Cc3cn[nH]c3)ccc2OC(F)F)c1 |
| 1070 | 793 | 1.4 | – | – | – | – | COc1ccc(Cc2cn[nH]c2)nc1-c1cccc(OC(F)F)c1 |
| 1440 | 137 | 11 | – | – | – | – | COc1ccc(Cc2cnn(C)c2)nc1-c1cccc(OC(F)F)c1 |
| 923 | 154 | 6 | – | – | – | – | COc1ccc(Cc2cn[nH]c2)nc1-c1cccc(Cl)c1 |
| 665 | 364 | 1.8 | – | – | – | 0.26 log(nM) | COc1ccc(Cc2ccncc2)nc1-c1cccc(OC(F)F)c1 |
| 730 | 57 | 13 | – | – | – | – | COc1ccc(Cc2cn[nH]c2)nc1-c1ccc2nonc2c1 |
| 46 | 0.54 | 85 | – | – | – | – | FC(F)Oc1ccc(Cn2ccnc2)nc1-c1cccc(OCc2ccccc2)c1 |
| 513 | 242 | 2.1 | – | – | – | – | COc1cccc(-c2nc(Cn3ccnc3)ccc2OC(F)F)c1 |
| 81 | 270 | 0.3 | – | – | – | – | O=[N+]([O-])c1cccc(-c2nc(Cn3ccnc3)ccc2OC(F)F)c1 |
| 1060 | 4 | 281 | – | – | – | – | COc1cccc(-c2nc(Cn3cccn3)ccc2OC(F)F)c1 |
| 198 | 54 | 3.7 | – | – | – | 0.57 log(nM) | Fc1cccc(-c2nc(Cn3ccnc3)ccc2OC(F)F)c1 |
| 143 | 0.84 | 171 | – | – | – | – | FC(F)Oc1ccc(Cc2ccncc2)nc1-c1cccc(OCc2ccccc2)c1 |
| 764 | 62 | 12.3 | – | – | – | – | COc1cccc(-c2nc(Cc3cccnc3)ccc2OC(F)F)c1 |
| 995 | 42 | 23.8 | – | – | – | – | COc1ccc(Cc2cn[nH]c2)nc1-c1cccc(F)c1 |
| 521 | 193 | 2.7 | – | – | – | – | COc1cccc(-c2nc(Cc3cn[nH]c3)ccc2OC(F)F)c1 |
| 1190 | 116 | 10.2 | – | – | – | – | COc1cccc(-c2nc(Cc3cncnc3)ccc2OC(F)F)c1 |
